Several values for one entry are separate records, joined by “and”; a condition that tells them apart may be missing. Identical values can stand only once. Like-named read-outs stand apart in the source and are kept apart here. Values belong to the compound of their own block, whether it stands above or below them.
What was measured:
[1] = test system: OATP2B1; details: cited from earlier work
[2] = test system: OATP1B1; details: following a single 600 mg dose; cited from earlier work
[3] = test system: OATP1B3; details: following a single 600 mg dose; cited from earlier work
[4] = test system: MRP2; details: in vitro; ref Idorsia Pharmaceuticals, data on file; cited from earlier work
[5] = test system: platelet inhibition; details: single s.c. doses of 8 and 16 mg, postdose; cited from earlier work
[6] = test system: OATP1B3; details: in vitro; ref Idorsia Pharmaceuticals, data on file; cited from earlier work
[7] = Safety and tolerability evaluation of study treatments in healthy subjects; format: in vivo, human; details: for Number of AEs reported: 14 subjects
Summary of the method: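 Randomized, double-blind, two-period crossover in healthy adults with a 7–10 day washout. Each period gave 100 mL saline or 600 mg OATP inhibitor i.v. over 30 min, with bags and lines covered. This was followed by 4 mg test compound s.c. in the thigh under fasting. Monitoring throughout covered AEs, serious AEs, physical exam, vital signs, 12-lead ECG, body weight, clinical chemistry, hematology and coagulation.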

[8] = cited from earlier work
[9] = ref Idorsia Pharmaceuticals, data on file; cited from earlier work
[10] = cited from earlier work; remark: listed apart in the source
[11] = format: in vivo, human
Summary of the method: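 Same crossover dosing (saline or 600 mg inhibitor i.v. over 30 min, then 4 mg s.c. fasting). Plasma was sampled from 5 min to 36 h post-dose and stored at −25°C. Quantification used validated LC-MS/MS (LLOQ 1.00 ng/mL; linear 1.00–2,000 ng/mL). Noncompartmental analysis: AUC0–t by linear trapezoidal rule; AUC0–∞ adds Ct/λz; CL/F = Dose/AUC0–∞. Treatment effect given as geometric mean ratios with 90% CI.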

[12] = test system: OATP1B1; details: in vitro; ref Idorsia Pharmaceuticals, data on file; cited from earlier work
[13] = cited from earlier work; remark: listed apart in the source
[14] = 600 mg rifampin i.v. before 4 mg selatogrel s.c.
[15] = Treatment A: placebo + 4 mg selatogrel s.c., n = 13
[16] = Treatment B: 600 mg rifampin i.v. + 4 mg selatogrel s.c., n = 13
[17] = treatment B (rifampin) / A (placebo), n = 13

Structure (SMILES): CO[C@H]1/C=C/O[C@@]2(C)Oc3c(C)c(O)c4c(O)c(c(/C=N/N5CCN(C)CC5)c(O)c4c3C2=O)NC(=O)/C(C)=C\C=C\[C@H](C)[C@H](O)[C@@H](C)[C@@H](O)[C@@H](C)[C@H](OC(C)=O)[C@@H]1C [rifampin]
Inhibition of OATP2B1 [1]: not a potent inhibitor | Inhibition of OATP1B1 [2]: potent inhibitor | Inhibition of OATP1B3 [3]: potent inhibitor

Decrease of CL/F with rifampin [11, 14]: ~ 30% | Decrease of Vd/F with rifampin [11, 14]: ~ 30% | Increase of AUC0–t with rifampin compared with placebo [11, 14]: 44% | Increase of AUC0–∞ with rifampin compared with placebo [11, 14]: 43% and ~40% | Increase of Cmax with rifampin compared with placebo [11, 14]: 19% and ~ 20% | AUC0–t, geometric mean [11, 15]: 273.7 ng·h/mL | AUC0–∞, geometric mean [11, 15]: 279.8 ng·h/mL | CL/F, geometric mean [11, 15]: 14.3 L/h | AUC0–t, geometric mean [11, 16]: 392.6 ng·h/mL | AUC0–∞, geometric mean [11, 16]: 398.7 ng·h/mL | CL/F, geometric mean [11, 16]: 10.0 L/h | AUC0–t, geometric mean ratio B/A [11, 17]: 1.44 | AUC0–∞, geometric mean ratio B/A [11, 17]: 1.43 | CL/F, geometric mean ratio B/A [11, 17]: 0.70 | Cmax, geometric mean ratio B/A [11, 17]: 1.19 | Vd/F, geometric mean ratio B/A [11, 17]: 0.68 | t 1/2, geometric mean ratio B/A [11, 17]: 0.97
Structure (SMILES): CCCCOC(=O)N1CCN(C(=O)[C@H](CP(=O)(O)O)NC(=O)c2cc(N3CC[C@H](OC)C3)nc(-c3ccccc3)n2)CC1 [selatogrel, 4‐((R)‐2‐{[6‐((S)‐3‐Methoxypyrrolidin‐1‐yl)‐2‐phenylpyrimidine‐4‐carbonyl]amino}‐ 3‐phosphonopropionyl)piperazine‐1‐carboxylic Acid Butyl Ester]
Substrate of MRP2 [4]: substrate | Time to reversal of pharmacodynamic effect [5]: ≤ 24 h | Substrate of OATP1B3 [6]: substrate | Intensity of AEs ([7]; both treatment periods): mild | Serious adverse events or AEs leading to discontinuation ([7]; both treatment periods): No serious adverse events or AEs leading to study discontinuation | Overall safety and tolerability ([7]; selatogrel 4 mg s.c. after rifampin or matching placebo): safe and well‐tolerated | Number of AEs reported ([7]; selatogrel 4 mg s.c. with 600 mg rifampin i.v. (treatment B)): 17 | Number of AEs reported ([7]; selatogrel 4 mg s.c. with placebo (treatment A)): 8 | Number of AEs considered related to study treatment ([7]; treatment period A (placebo + selatogrel)): 1 | Exposure dose proportionality ([8]; dose range 1–32 mg): dose‐proportional exposure | Safety and tolerability in single-ascending dose study ([8]; dose range 1–32 mg): safe and well‐tolerated | Time of absorption after s.c. administration ([8]; s.c.): 30 to 45 min | elimination half-life ([8]; s.c.): 2 to 9 h | transcellular permeability [9]: 0.2 10^−6 cm/seconds | Plasma protein binding [10]: highly bound to plasma proteins | Substrate of OATP1B1 [12]: substrate | Route of elimination [13]: mainly eliminated unchanged via the biliary route
